According to ChEMBL document CHEMBL2146427, “Protective effects of hyperoside against carbon tetrachloride-induced liver damage in mice” (2011):
Active and inactive are the calls of the source. The calls are words filed in the database; no cut-off is given here.

How the values were obtained:
[1] = system: Mus musculus; assay: Hepatoprotective activity against CCL4-induced liver damage in ICR mouse assessed as serum AST level at 50 mg/kg, ip dosed 30 mins before and 2 hrs post CCL4 challenge and measured 24 hrs post CCL4 challenge (reference value: 7518 +/- 426 U/L); type: functional; conditions: route intraperitoneal
[2] = system: Mus musculus; assay: Hepatoprotective activity against CCL4-induced liver damage in ICR mouse assessed as […] level per gram of liver at 100 mg/kg, ip dosed 30 mins before and 2 hrs post CCL4 challenge and measured 24 hrs post CCL4 challenge (reference value: 4.8 +/- 0.3 umol/g liver); type: functional; conditions: route intraperitoneal
[3] = system: Mus musculus; assay: Hepatoprotective activity against CCL4-induced liver damage in ICR mouse assessed as serum AST level at 100 mg/kg, ip dosed 30 mins before and 2 hrs post CCL4 challenge and measured 24 hrs post CCL4 challenge (reference value: 7518 +/- 426 U/L); type: functional; conditions: route intraperitoneal
[4] = system: Mus musculus; assay: Hepatoprotective activity against CCL4-induced liver damage in ICR mouse assessed as reduction in centrizonal necrosis at 100 mg/kg, ip dosed 30 mins before and 2 hrs post CCL4 challenge and measured 24 hrs post CCL4 challenge by hematoxylin-eosin staining based method; type: functional, organism-based; design: dose 100 mg/kg
Procedure, shortened: (§1)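 Left liver lobe fixed in 10% neutral-buffered formalin, paraffin-embedded, cut at 5 μm and stained with H&E. Scored blind for portal inflammation, hepatocellular necrosis and inflammatory infiltration across 100 random nonconsecutive fields. Male ICR mice; CCl4 20 μL/kg ip in olive oil; tissue taken at 24 h.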

[5] = system: Mus musculus; assay: Hepatoprotective activity against CCL4-induced liver damage in ICR mouse assessed as […] level per gram of liver at 200 mg/kg, ip dosed 30 mins before and 2 hrs post CCL4 challenge and measured 24 hrs post CCL4 challenge (reference value: 4.8 +/- 0.3 umol/g liver); type: functional; conditions: route intraperitoneal
[6] = system: Mus musculus; assay: Hepatoprotective activity against CCL4-induced liver damage in ICR mouse assessed as reduction in CCL-induced iNOS mRNA expression at 100 mg/kg, ip dosed 30 mins before and 2 hrs post CCL4 challenge and measured 24 hrs post CCL4 challenge by RT-PCR; type: functional, organism-based; design: dose 100 mg/kg
Procedure, shortened: (§2)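 Liver total RNA (Chomczynski–Sacchi), oligo(dT) primed reverse transcription, then PCR with 10 μM primers. Cycling was 94/56/72 °C, 30 s each, for 35 cycles (COX-2) or 30 cycles (HO-1), and 94/60/72 °C for 35 cycles (iNOS), with β-actin at 25 cycles. Products were run on 1.5% agarose and stained with ethidium bromide. Male ICR mice, 10 per group, fasted 16 h.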

[7] = system: Mus musculus; assay: Hepatoprotective activity against CCL4-induced liver damage in ICR mouse assessed as increase in CCL-induced nuclear Nrf2 protein level at 100 mg/kg, ip dosed 30 mins before and 2 hrs post CCL4 challenge and measured 24 hrs post CCL4 challenge by Western blot; type: functional, organism-based; design: dose 100 mg/kg
Procedure, shortened: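 Nuclear proteins were extracted from fresh liver with NE-PER, and 15 μg per lane was immunoblotted: nitrocellulose, 1 h milk block, primary antibody overnight at 4 °C, ECL, densitometry. Male ICR mice (25–30 g), 10 per group, fasted 16 h; CCl4 20 μL/kg ip in olive oil; sampled 24 h later.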

[8] = system: Mus musculus; assay: Hepatoprotective activity against CCL4-induced liver damage in ICR mouse assessed as serum ALT level at 200 mg/kg, ip dosed 30 mins before and 2 hrs post CCL4 challenge and measured 24 hrs post CCL4 challenge (reference value: 10229 +/- 918 U/L); type: functional; conditions: route intraperitoneal
[9] = system: Mus musculus; assay: Hepatoprotective activity against CCL4-induced liver damage in ICR mouse assessed as serum AST level at 200 mg/kg, ip dosed 30 mins before and 2 hrs post CCL4 challenge and measured 24 hrs post CCL4 challenge (reference value: 7518 +/- 426 U/L); type: functional; conditions: route intraperitoneal
[10] = system: Mus musculus; assay: Hepatoprotective activity against CCL4-induced liver damage in ICR mouse assessed as augmentation of CCL-induced HO-1 protein expression at 100 mg/kg, ip dosed 30 mins before and 2 hrs post CCL4 challenge and measured 24 hrs post CCL4 challenge by Western blot; type: functional, organism-based; design: dose 100 mg/kg
[11] = system: Mus musculus; assay: Hepatoprotective activity against CCL4-induced liver damage in ICR mouse assessed as reduction in CCL-induced COX2 protein expression at 100 mg/kg, ip dosed 30 mins before and 2 hrs post CCL4 challenge and measured 24 hrs post CCL4 challenge by Western blot; type: functional, organism-based; design: dose 100 mg/kg
[12] = system: Mus musculus; assay: (§3) Hepatoprotective activity against CCL4-induced liver damage in ICR mouse assessed as […] level per mg protein at 200 mg/kg, ip dosed 30 mins before and 2 hrs post CCL4 challenge and measured 24 hrs post CCL4 challenge by TBARS detection based spectrophotometry (reference value: 3.2 +/- 0.5 nmol/mg protein); type: functional; conditions: route intraperitoneal
[13] = system: Mus musculus; assay: Hepatoprotective activity against CCL4-induced liver damage in ICR mouse assessed as serum ALT level at 100 mg/kg, ip dosed 30 mins before and 2 hrs post CCL4 challenge and measured 24 hrs post CCL4 challenge (reference value: 10229 +/- 918 U/L); type: functional; conditions: route intraperitoneal
[14] = system: Mus musculus; assay: Hepatoprotective activity against CCL4-induced liver damage in ICR mouse assessed as reduction in Kupffer cell hyperplasia at 100 mg/kg, ip dosed 30 mins before and 2 hrs post CCL4 challenge and measured 24 hrs post CCL4 challenge by hematoxylin-eosin staining based method; type: functional, organism-based; design: dose 100 mg/kg; procedure, shortened: as §1
[15] = system: Mus musculus; assay: Hepatoprotective activity against CCL4-induced liver damage in ICR mouse assessed as serum ALT level at 50 mg/kg, ip dosed 30 mins before and 2 hrs post CCL4 challenge and measured 24 hrs post CCL4 challenge (reference value: 10229 +/- 918 U/L); type: functional; conditions: route intraperitoneal
[16] = system: Mus musculus; assay: Hepatoprotective activity against CCL4-induced liver damage in ICR mouse assessed as reduction in CCL-induced COX2 mRNA expression at 100 mg/kg, ip dosed 30 mins before and 2 hrs post CCL4 challenge and measured 24 hrs post CCL4 challenge by RT-PCR; type: functional, organism-based; design: dose 100 mg/kg; procedure, shortened: as §2
[17] = system: Mus musculus; assay: Hepatoprotective activity against CCL4-induced liver damage in ICR mouse assessed as augmentation of CCL-induced HO-1 mRNA expression at 100 mg/kg, ip dosed 30 mins before and 2 hrs post CCL4 challenge and measured 24 hrs post CCL4 challenge by RT-PCR; type: functional, organism-based; design: dose 100 mg/kg; procedure, shortened: as §2
[18] = system: Mus musculus; assay: as §3, with “100” for “200”; type: functional; conditions: route intraperitoneal
[19] = system: Mus musculus; assay: Hepatoprotective activity against CCL4-induced liver damage in ICR mouse assessed as liver MDA level per mg protein at 50 mg/kg, ip dosed 30 mins before and 2 hrs post CCL4 challenge and measured 24 hrs post CCL4 challenge by TBARS detection based spectrophotometry (reference value: 3.2 +/- 0.5 nmol/mg protein); conditions: route intraperitoneal
[20] = system: Mus musculus; assay: Hepatoprotective activity against CCL4-induced liver damage in ICR mouse assessed as […] level per gram of liver at 50 mg/kg, ip dosed 30 mins before and 2 hrs post CCL4 challenge and measured 24 hrs post CCL4 challenge (reference value: 4.8 +/- 0.3 umol/g liver); type: functional; conditions: route intraperitoneal
[21] = system: Mus musculus; assay: Hepatoprotective activity against CCL4-induced liver damage in ICR mouse assessed as reduction in CCL-induced TNFalpha production at 100 mg/kg, ip dosed 30 mins before and 2 hrs post CCL4 challenge and measured 24 hrs post CCL4 challenge by ELISA; type: functional, organism-based; design: dose 100 mg/kg
Procedure, shortened: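 Serum TNF-α measured by commercial ELISA on abdominal aortic blood drawn 24 h after ip CCl4 (20 μL/kg in olive oil). Male ICR mice, 10 per group, fasted 16 h; saline vehicle ip; mean ± SEM.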

[22] = system: Mus musculus; assay: Hepatoprotective activity against CCL4-induced liver damage in ICR mouse assessed as reduction in portal inflammation at 100 mg/kg, ip dosed 30 mins before and 2 hrs post CCL4 challenge and measured 24 hrs post CCL4 challenge by hematoxylin-eosin staining based method; type: functional, organism-based; design: dose 100 mg/kg; procedure, shortened: as §1
[23] = system: Mus musculus; assay: Hepatoprotective activity against CCL4-induced liver damage in ICR mouse assessed as reduction in CCL-induced iNOS protein expression at 100 mg/kg, ip dosed 30 mins before and 2 hrs post CCL4 challenge and measured 24 hrs post CCL4 challenge by Western blot; type: functional, organism-based; design: dose 100 mg/kg

In the case of `O=c1c(O[C@@H]2O[C@H](CO)[C@H](O)[C@H](O)[C@H]2O)c(-c2ccc(O)c(O)c2)oc2cc(O)cc(O)c12` [HYPEROSIDE], the Activity [1] is reported as 6820 U/L, the Activity [2] is reported as 5.2 µmol and the Activity [3] is reported as 5488 U/L. For the same molecule, the Activity [4] was “Active”, the Activity [5] was 6 µmol and the Activity [6] was “Active”. For the same molecule, the Activity [7] was “Active”, the Activity [8] was 7055 U/L and the Activity [9] was 5382 U/L. For the same molecule, the Activity [10] was “Active”, the Activity [11] was “Active” and the Activity [12] was 1.4 nmol. For the same molecule, the Activity [13] was 7134 U/L, the Activity [14] was “Active” and the Activity [15] was 10740 U/L. For the same molecule, the Activity [16] was “Active”, the Activity [17] was “Active” and the Activity [18] was 1.5 nmol. For the same molecule, the Activity [19] was 2.4 nmol, the Activity [20] was 6.1 µmol and the Activity [21] was “Active”. The Activity [22] was “Active” and the Activity [23] was “Active”.
